Test results reported in ChEMBL document CHEMBL4382240, “Discovery of novel 2,5-dihydroxyterephthalamide derivatives as multifunctional agents for the treatment of Alzheimer's disease” (Bioorg Med Chem, 2018).

Key:
[1] = biological target: T1, Acetylcholinesterase (Rattus norvegicus, UniProt P37136); assay: Inhibition of rat cortex AChE using acetylthiocholine iodide as substrate after 15 mins by Ellman's method
T1 sequence (P37136 whole entry): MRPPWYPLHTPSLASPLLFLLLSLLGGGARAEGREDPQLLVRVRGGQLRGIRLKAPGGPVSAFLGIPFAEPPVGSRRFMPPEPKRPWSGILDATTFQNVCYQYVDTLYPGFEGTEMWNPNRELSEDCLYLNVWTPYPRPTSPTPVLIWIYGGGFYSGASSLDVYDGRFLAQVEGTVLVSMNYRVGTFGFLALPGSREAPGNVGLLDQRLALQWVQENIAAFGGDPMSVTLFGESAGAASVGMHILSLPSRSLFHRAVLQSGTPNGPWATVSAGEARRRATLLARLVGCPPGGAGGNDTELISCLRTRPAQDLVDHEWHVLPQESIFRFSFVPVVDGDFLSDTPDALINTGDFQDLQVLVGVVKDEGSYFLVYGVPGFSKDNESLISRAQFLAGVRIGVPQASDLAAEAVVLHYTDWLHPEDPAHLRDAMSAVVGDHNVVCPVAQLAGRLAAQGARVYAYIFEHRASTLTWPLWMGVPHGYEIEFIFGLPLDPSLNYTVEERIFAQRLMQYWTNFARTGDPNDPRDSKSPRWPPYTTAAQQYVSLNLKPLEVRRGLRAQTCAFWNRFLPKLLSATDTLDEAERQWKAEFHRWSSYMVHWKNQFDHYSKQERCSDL

[2] = biological target: Butyrylcholinesterase (Rattus norvegicus, UniProt Q9JKC1); assay: Inhibition of rat serum BuChE using butyrylthiocholine iodide as substrate after 15 mins by Ellman's method; format: ADME
Chain of Butyrylcholinesterase (Q9JKC1 whole entry): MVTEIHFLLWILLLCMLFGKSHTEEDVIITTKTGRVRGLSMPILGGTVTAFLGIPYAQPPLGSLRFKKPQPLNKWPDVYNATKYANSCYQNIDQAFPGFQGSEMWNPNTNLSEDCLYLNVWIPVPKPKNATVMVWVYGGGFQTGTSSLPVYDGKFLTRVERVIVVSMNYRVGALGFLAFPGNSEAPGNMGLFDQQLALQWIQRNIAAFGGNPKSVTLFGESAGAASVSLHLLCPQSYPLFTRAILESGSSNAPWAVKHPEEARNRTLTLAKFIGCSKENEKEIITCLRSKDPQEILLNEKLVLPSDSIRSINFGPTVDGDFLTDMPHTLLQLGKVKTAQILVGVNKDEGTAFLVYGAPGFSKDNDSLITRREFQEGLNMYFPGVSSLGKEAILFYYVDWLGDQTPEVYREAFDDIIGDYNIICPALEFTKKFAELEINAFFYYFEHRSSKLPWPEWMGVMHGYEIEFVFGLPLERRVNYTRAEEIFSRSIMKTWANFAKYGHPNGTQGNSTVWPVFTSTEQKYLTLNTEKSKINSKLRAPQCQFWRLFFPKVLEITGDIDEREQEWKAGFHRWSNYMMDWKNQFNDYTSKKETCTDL

[3] = biological target: Acetylcholinesterase (Electrophorus electricus, UniProt O42275); assay: Inhibition of electric eel AChE using acetylthiocholine iodide as substrate after 15 mins by Ellman's method
Chain of Acetylcholinesterase (Electrophorus electricus, UniProt O42275) (O42275 whole entry): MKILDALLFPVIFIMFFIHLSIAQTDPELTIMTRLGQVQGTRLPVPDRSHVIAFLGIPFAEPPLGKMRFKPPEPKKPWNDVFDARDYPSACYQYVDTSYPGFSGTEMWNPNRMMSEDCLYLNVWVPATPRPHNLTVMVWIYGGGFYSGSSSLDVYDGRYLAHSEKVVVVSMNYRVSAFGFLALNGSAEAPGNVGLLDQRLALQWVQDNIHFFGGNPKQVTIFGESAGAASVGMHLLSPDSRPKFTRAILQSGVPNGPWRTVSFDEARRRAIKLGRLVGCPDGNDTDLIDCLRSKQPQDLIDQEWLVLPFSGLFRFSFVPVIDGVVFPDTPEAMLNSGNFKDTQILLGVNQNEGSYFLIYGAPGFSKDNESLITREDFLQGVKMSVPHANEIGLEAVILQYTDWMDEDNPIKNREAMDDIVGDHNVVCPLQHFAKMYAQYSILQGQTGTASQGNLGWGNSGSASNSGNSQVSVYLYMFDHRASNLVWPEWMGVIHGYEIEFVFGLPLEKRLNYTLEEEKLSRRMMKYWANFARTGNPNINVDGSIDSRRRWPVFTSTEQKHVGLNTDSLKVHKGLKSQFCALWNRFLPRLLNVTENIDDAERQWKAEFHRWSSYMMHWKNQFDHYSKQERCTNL

[4] = Antioxidant activity assessed as trolox equivalent of APPH-induced radical scavenging activity at 5 uM preincubated for 15 mins followed by AAPH addition measured every minute for 90 mins by ORAC fluorescein assay; format: functional
Summary of the method: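 ORAC-FL in 75 mM phosphate buffer, pH 7.4. Fluorescein (150 nM final) and sample (tested at 1–10 µM) incubated 15 min at 37 °C. AAPH (12 mM final) then added, and fluorescence (ex 485/em 535 nm) read every minute for 90 min. Trolox standard 1–8 µM; result expressed as µM Trolox equivalent per µM compound. Duplicate wells; three independent experiments.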

[5] = biological target: T2, Amyloid-beta precursor protein (Homo sapiens, UniProt P05067); assay: Inhibition of human amyloid beta (1 to 42) self-induced aggregation at 25 uM after 24 hrs by Thioflavin T based fluorometric assay relative to control
T2 sequence (P05067 whole entry): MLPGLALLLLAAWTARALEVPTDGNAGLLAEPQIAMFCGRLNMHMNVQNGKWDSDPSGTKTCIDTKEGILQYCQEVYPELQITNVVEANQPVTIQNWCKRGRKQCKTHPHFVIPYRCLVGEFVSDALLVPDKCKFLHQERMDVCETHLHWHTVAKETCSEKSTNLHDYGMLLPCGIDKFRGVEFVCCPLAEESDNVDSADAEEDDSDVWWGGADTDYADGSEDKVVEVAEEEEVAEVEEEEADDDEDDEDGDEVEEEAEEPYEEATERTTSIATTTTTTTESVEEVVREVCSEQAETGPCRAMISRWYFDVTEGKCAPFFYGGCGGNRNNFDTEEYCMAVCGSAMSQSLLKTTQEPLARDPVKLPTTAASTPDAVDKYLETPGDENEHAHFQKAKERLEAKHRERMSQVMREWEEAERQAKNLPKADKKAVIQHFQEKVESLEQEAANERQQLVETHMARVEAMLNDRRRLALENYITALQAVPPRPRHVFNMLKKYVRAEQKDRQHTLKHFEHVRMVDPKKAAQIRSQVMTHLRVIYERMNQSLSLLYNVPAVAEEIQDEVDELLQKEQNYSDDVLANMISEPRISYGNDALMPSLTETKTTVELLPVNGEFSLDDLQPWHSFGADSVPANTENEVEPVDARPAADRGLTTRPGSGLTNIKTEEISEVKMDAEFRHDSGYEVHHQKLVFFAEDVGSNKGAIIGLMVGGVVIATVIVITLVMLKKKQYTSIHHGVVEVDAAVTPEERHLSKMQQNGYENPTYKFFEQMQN
Summary of the method: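 Aβ1-42 (25 µM final) incubated with compound (25 µM final) in 50 mM phosphate buffer, pH 7.4, for 24 h at 37 °C under a sealing film. ThT (5 µM) in 50 mM glycine-NaOH, pH 8.5, then added and fluorescence measured. Triplicate; mean ± SD of three independent experiments.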

[6] = Inhibition of Cu2+ induced human amyloid beta (1 to 42) aggregation at 25 uM after 24 hrs by Thioflavin T based fluorometric assay relative to control
Summary of the method: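 Aβ1-42 (25 µM) and Cu2+ (25 µM) in HEPES buffer (20 mM, pH 6.6, 150 mM NaCl), with or without compound (25 µM final), incubated 24 h at 37 °C. ThT (5 µM) in glycine-NaOH, pH 8.5, added and fluorescence read. Triplicate; three independent experiments.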

[7] = biological target: T2, Amyloid-beta precursor protein; assay: Inhibition of human amyloid beta (1 to 42) self-induced aggregation after 24 hrs by Thioflavin T based fluorometric assay
Summary of the method: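 Self-induced Aβ1-42 aggregation (25 µM peptide) in phosphate buffer, pH 7.4, for 24 h at 37 °C with varying compound concentrations. Aggregation read by ThT fluorescence (5 µM ThT, glycine-NaOH pH 8.5).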

[8] = biological target: T2, Amyloid-beta precursor protein; assay: Disaggregation of self-induced preformed fibrils of human amyloid beta (1 to 42) at 25 uM after 24 hrs by Thioflavin T based fluorometric assay relative to control
Summary of the method: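 Aβ1-42 diluted in HEPES buffer (20 mM, pH 6.6, 150 mM NaCl) and pre-aggregated 24 h at 37 °C. Compound (25 µM) then added for another 24 h at 37 °C on a sealed plate. Remaining fibrils read by ThT fluorescence in glycine-NaOH, pH 8.5. Triplicate; three independent experiments.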

[9] = Disaggregation of Cu2+ induced preformed fibrils of human amyloid beta (1 to 42) at 25 uM after 24 hrs by Thioflavin T based fluorometric assay relative to control
Summary of the method: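 Aβ1-42 (25 µM) with Cu2+ (25 µM) in HEPES buffer pre-aggregated 24 h at 37 °C. Compound (25 µM) then added for a further 24 h at 37 °C. Fibril content measured by ThT fluorescence (glycine-NaOH, pH 8.5). Triplicate; three independent experiments.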

Structure (SMILES)	IC50 [1]	IC50 [2]	IC50 [3]	Activity [4]	inhibition [5]	inhibition [6]	IC50 [7]	Activity [8]	Activity [9]
CCN(CCCCNC(=O)c1cc(O)c(C(=O)NCCCCN(CC)Cc2ccccc2)cc1O)Cc1ccccc1	4.05 µM	> 100 µM	14 µM	0.93 equiv	88%	84.1%	3.86 µM	81.1%	80%
CN(CCCCCCNC(=O)c1cc(O)c(C(=O)NCCCCCCN(C)Cc2ccccc2)cc1O)Cc1ccccc1	5.6 µM	41.9 µM	13.1 µM	1.01 equiv	99.8%	89.1%	2.37 µM	80.9%	89.3%
CCN(CCCCNC(=O)c1cc(O)c(C(=O)NCCCCN(CC)Cc2ccc(N(C)C)cc2)cc1O)Cc1ccc(N(C)C)cc1	27.4 µM	> 100 µM	47.4 µM	3.23 equiv	99.9%	82.5%	3.16 µM	60.4%	84.7%
CCN(CCCNC(=O)c1cc(O)c(C(=O)NCCCN(CC)Cc2ccccc2)cc1O)Cc1ccccc1	7.8 µM	> 100 µM	26.8 µM	0.95 equiv	81%	57.6%	4.2 µM	62.7%	70.6%
COc1ccccc1CN(C)CCCCCCNC(=O)c1cc(O)c(C(=O)NCCCCCCN(C)Cc2ccccc2OC)cc1O	10.6 µM	40.5 µM	6.11 µM	0.62 equiv	99.7%	85.3%	2.31 µM	76.3%	89.8%
COc1cc(/C=C/C(=O)CC(=O)/C=C/c2ccc(O)c(OC)c2)ccc1O						66%			54.7%
O=C(NCCCCN1CCOc2ccccc2C1)c1cc(O)c(C(=O)NCCCCN2CCOc3ccccc3C2)cc1O	30.8 µM	> 100 µM	64.8 µM	1.02 equiv	71.6%	74%	5.47 µM	67.4%	85.3%
CCN(CCCCNC(=O)c1cc(O)c(C(=O)NCCCCN(CC)Cc2ccccc2N(C)C)cc1O)Cc1ccccc1N(C)C	4.17 µM	> 100 µM	10.8 µM	1.16 equiv	99.7%	69.4%	3.71 µM	64.4%	83.3%
CN(CCCNC(=O)c1cc(O)c(C(=O)NCCCN(C)Cc2ccccc2)cc1O)Cc1ccccc1	11.3 µM	> 100 µM	14.1 µM	1.21 equiv	85%	81.2%	3.98 µM	68.5%	71.3%
CCOC(=O)c1cc(O)c(C(=O)OCC)cc1O	> 100 µM	> 100 µM	> 100 µM	0.96 equiv	6.5%	30.7%			
CN(CCCCNC(=O)c1cc(O)c(C(=O)NCCCCN(C)Cc2ccccc2)cc1O)Cc1ccccc1	5.21 µM	> 100 µM	12.6 µM	1.52 equiv	90%	77.6%	3.55 µM	67.7%	77.9%
COc1ccccc1CN(C)CCCNC(=O)c1cc(O)c(C(=O)NCCCN(C)Cc2ccccc2OC)cc1O	9.21 µM	17.3 µM	39.7 µM	1.37 equiv	93.5%	70.4%	3.63 µM	70.1%	73.5%
CCN(CCCCCCNC(=O)c1cc(O)c(C(=O)NCCCCCCN(CC)Cc2ccccc2)cc1O)Cc1ccccc1	4.6 µM	47.2 µM	22.9 µM	1.27 equiv	91.4%	74.3%	2.8 µM	83.5%	82.3%
